Test results reported in ChEMBL document CHEMBL4364271, “Unveiling the Importance of Amide Protons in CSP:ComD Interactions in Streptococcus pneumoniae” (ACS Med Chem Lett, 2019).
The source made the active and inactive calls. The rule behind the calls is not given here. Non-standard residues stand in square brackets, D forms with d. Residues, ends and D or L forms follow the SMILES beside them. NMeR = CN[C@@H](CCCNC(=N)N)C(=O)O; NMeF = CN[C@@H](Cc1ccccc1)C(=O)O; NMeI = CC[C@H](C)[C@H](NC)C(=O)O; NMeD = CN[C@@H](CC(=O)O)C(=O)O; NMeL = CN[C@@H](CC(C)C)C(=O)O; NMeS = CN[C@@H](CO)C(=O)O

Legend:
[1] = system: Streptococcus pneumoniae TIGR4; test: Agonist activity at ComD2 receptor in Streptococcus pneumoniae TIGR4 harboring pcomX/lacZ reporter gene at 10 uM incubated for 30 mins by ONPG based beta-galactosidase assay relative to native CSP2
Summary of the method: (§1)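 Single-dose screen of synthetic peptide at 10 μM in wild-type reporter strains (D39 for ComD1, TIGR4 for ComD2) producing their own CSP and carrying lacZ under the comX promoter. β-gal activity in Miller units normalized to native CSP (CSP1 or CSP2, 100%); DMSO 0%. Triplicates over three separate trials.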

[2] = Solubility of the compound in ammonium carbonate solution at pH 8; assay type: physicochemical; details: buffer
[3] = system: Streptococcus pneumoniae D39; test: Antagonist activity at ComD1 receptor in Streptococcus pneumoniae D39 harboring pcomX/lacZ reporter gene assessed as inhibiton of CSP1-stimulated maximum signal at 10 uM preincubated for 30 mins followed by 50 nM CSP1 addition by ONPG based beta-galactosidase assay relative to native CSP1
Summary of the method: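 Inhibition screen: peptides at 10 μM against CSP1 50 nM (D39, ComD1) or CSP2 250 nM (TIGR4, ComD2), in comX-lacZ reporter strains. β-gal Miller units normalized to CSP alone (100%) and DMSO (0%). Triplicates over three separate trials.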

[4] = Agonist activity at ComD2 receptor in Streptococcus pneumoniae TIGR4 harboring pcomX/lacZ reporter gene incubated for 30 mins by ONPG based beta-galactosidase assay
Summary of the method: (§2)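 Dose-response in wild-type lacZ reporter strains (comX promoter; D39 for ComD1, TIGR4 for ComD2) producing native CSP. Peptides tested over a range of concentrations. β-gal read-out (Miller units) normalized to native CSP. EC50 reported with 95% confidence interval.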

[5] = system: Streptococcus pneumoniae D39; test: Agonist activity at ComD1 receptor in Streptococcus pneumoniae D39 harboring pcomX/lacZ reporter gene at 10 uM incubated for 30 mins by ONPG based beta-galactosidase assay relative to native CSP1; summary of the method: as §1
[6] = Agonist activity at ComD1 receptor in Streptococcus pneumoniae D39 harboring pcomX/lacZ reporter gene incubated for 30 mins by ONPG based beta-galactosidase assay; summary of the method: as §2

CC[C@H](C)[C@H](NC(=O)[C@H](CCCNC(=N)N)NC(=O)[C@H](CCSC)NC(=O)[C@@H](N)CCC(=O)O)C(=O)N[C@@H](CO)C(=O)N[C@@H](CCCNC(=N)N)C(=O)N[C@H](C(=O)N[C@H](C(=O)N[C@@H](CC(C)C)C(=O)N[C@@H](CC(=O)O)C(=O)N[C@@H](Cc1ccccc1)C(=O)N[C@@H](CC(C)C)C(=O)N(C)[C@@H](Cc1ccccc1)C(=O)O)[C@@H](C)CC)[C@@H](C)CC (H-EMRISRIILDFL[NMeF]-OH)
Activity [1]: > 75%
solubility [2]: Insoluble
inhibition [3]: inactive
EC50 [4]: 27 nM
Activity [5]: inactive

CC[C@H](C)[C@H](NC(=O)[C@H](CCCNC(=N)N)NC(=O)[C@H](CCSC)NC(=O)[C@@H](N)CCC(=O)O)C(=O)N[C@@H](CO)C(=O)N[C@@H](CCCNC(=N)N)C(=O)N[C@H](C(=O)N[C@H](C(=O)N[C@@H](CC(C)C)C(=O)N[C@@H](CC(=O)O)C(=O)N[C@@H](Cc1ccccc1)C(=O)N(C)[C@@H](CC(C)C)C(=O)N[C@@H](Cc1ccccc1)C(=O)O)[C@@H](C)CC)[C@@H](C)CC (H-EMRISRIILDF[NMeL]F-OH)
Activity [1]: inactive
solubility [2]: Insoluble
inhibition [3]: inactive
Activity [5]: inactive

CC[C@H](C)[C@H](NC(=O)[C@H](CCCNC(=N)N)NC(=O)[C@H](CCSC)NC(=O)[C@@H](N)CCC(=O)O)C(=O)N[C@@H](CO)C(=O)N[C@@H](CCCNC(=N)N)C(=O)N[C@H](C(=O)N[C@H](C(=O)N[C@@H](CC(C)C)C(=O)N[C@@H](CC(=O)O)C(=O)N(C)[C@@H](Cc1ccccc1)C(=O)N[C@@H](CC(C)C)C(=O)N[C@@H](Cc1ccccc1)C(=O)O)[C@@H](C)CC)[C@@H](C)CC (H-EMRISRIILD[NMeF]LF-OH)
Activity [1]: inactive
solubility [2]: Insoluble
inhibition [3]: inactive
Activity [5]: inactive

CC[C@H](C)[C@H](NC(=O)[C@H](CCCNC(=N)N)NC(=O)[C@H](CCSC)NC(=O)[C@@H](N)CCC(=O)O)C(=O)N[C@@H](CO)C(=O)N[C@@H](CCCNC(=N)N)C(=O)N[C@H](C(=O)N[C@H](C(=O)N[C@@H](CC(C)C)C(=O)N(C)[C@@H](CC(=O)O)C(=O)N[C@@H](Cc1ccccc1)C(=O)N[C@@H](CC(C)C)C(=O)N[C@@H](Cc1ccccc1)C(=O)O)[C@@H](C)CC)[C@@H](C)CC (H-EMRISRIIL[NMeD]FLF-OH)
Activity [1]: > 75%
solubility [2]: Insoluble
inhibition [3]: inactive
EC50 [4]: 340 nM
Activity [5]: inactive

CC[C@H](C)[C@H](NC(=O)[C@H](CCCNC(=N)N)NC(=O)[C@H](CCSC)NC(=O)[C@@H](N)CCC(=O)O)C(=O)N[C@@H](CO)C(=O)N[C@@H](CCCNC(=N)N)C(=O)N[C@H](C(=O)N[C@H](C(=O)N(C)[C@@H](CC(C)C)C(=O)N[C@@H](CC(=O)O)C(=O)N[C@@H](Cc1ccccc1)C(=O)N[C@@H](CC(C)C)C(=O)N[C@@H](Cc1ccccc1)C(=O)O)[C@@H](C)CC)[C@@H](C)CC (H-EMRISRII[NMeL]DFLF-OH)
Activity [1]: inactive
solubility [2]: Insoluble
inhibition [3]: inactive
Activity [5]: inactive

CC[C@H](C)[C@H](NC(=O)[C@H](CCCNC(=N)N)NC(=O)[C@H](CCSC)NC(=O)[C@@H](N)CCC(=O)O)C(=O)N[C@@H](CO)C(=O)N[C@@H](CCCNC(=N)N)C(=O)N[C@H](C(=O)N(C)[C@H](C(=O)N[C@@H](CC(C)C)C(=O)N[C@@H](CC(=O)O)C(=O)N[C@@H](Cc1ccccc1)C(=O)N[C@@H](CC(C)C)C(=O)N[C@@H](Cc1ccccc1)C(=O)O)[C@@H](C)CC)[C@@H](C)CC (H-EMRISRI[NMeI]LDFLF-OH)
Activity [1]: inactive
solubility [2]: Insoluble
inhibition [3]: inactive
Activity [5]: inactive

CC[C@H](C)[C@H](NC(=O)[C@H](CCCNC(=N)N)NC(=O)[C@H](CCSC)NC(=O)[C@@H](N)CCC(=O)O)C(=O)N[C@@H](CO)C(=O)N[C@@H](CCCNC(=N)N)C(=O)N(C)[C@H](C(=O)N[C@H](C(=O)N[C@@H](CC(C)C)C(=O)N[C@@H](CC(=O)O)C(=O)N[C@@H](Cc1ccccc1)C(=O)N[C@@H](CC(C)C)C(=O)N[C@@H](Cc1ccccc1)C(=O)O)[C@@H](C)CC)[C@@H](C)CC (H-EMRISR[NMeI]ILDFLF-OH)
Activity [1]: > 75%
solubility [2]: Insoluble
inhibition [3]: inactive
EC50 [4]: > 1000 nM
Activity [5]: inactive

CC[C@H](C)[C@H](NC(=O)[C@H](CCCNC(=N)N)NC(=O)[C@H](CCSC)NC(=O)[C@@H](N)CCC(=O)O)C(=O)N[C@@H](CO)C(=O)N(C)[C@@H](CCCNC(=N)N)C(=O)N[C@H](C(=O)N[C@H](C(=O)N[C@@H](CC(C)C)C(=O)N[C@@H](CC(=O)O)C(=O)N[C@@H](Cc1ccccc1)C(=O)N[C@@H](CC(C)C)C(=O)N[C@@H](Cc1ccccc1)C(=O)O)[C@@H](C)CC)[C@@H](C)CC (H-EMRIS[NMeR]IILDFLF-OH)
Activity [1]: > 75%
solubility [2]: Insoluble
inhibition [3]: inactive
EC50 [4]: 560 nM
Activity [5]: inactive

CC[C@H](C)[C@H](NC(=O)[C@H](CCCNC(=N)N)NC(=O)[C@H](CO)N(C)C(=O)[C@@H](NC(=O)[C@H](CCCNC(=N)N)NC(=O)[C@H](CCSC)NC(=O)[C@@H](N)CCC(=O)O)[C@@H](C)CC)C(=O)N[C@H](C(=O)N[C@@H](CC(C)C)C(=O)N[C@@H](CC(=O)O)C(=O)N[C@@H](Cc1ccccc1)C(=O)N[C@@H](CC(C)C)C(=O)N[C@@H](Cc1ccccc1)C(=O)O)[C@@H](C)CC (H-EMRI[NMeS]RIILDFLF-OH)
Activity [1]: > 75%
solubility [2]: Insoluble
inhibition [3]: inactive
EC50 [4]: 550 nM
Activity [5]: inactive

CC[C@H](C)[C@H](NC(=O)[C@H](Cc1ccccc1)NC(=O)[C@H](CC(=O)O)NC(=O)[C@H](CCCNC(=N)N)NC(=O)[C@H](Cc1ccccc1)NC(=O)[C@H](Cc1ccccc1)NC(=O)[C@H](CCCCN)NC(=O)[C@H](CO)NC(=O)[C@H](CC(C)C)NC(=O)[C@H](CCCNC(=N)N)NC(=O)[C@H](CCSC)NC(=O)[C@@H](N)CCC(=O)O)C(=O)N(C)[C@@H](CC(C)C)C(=O)N[C@@H](CCC(N)=O)C(=O)N[C@@H](CCCNC(=N)N)C(=O)O (H-EMRLSKFFRDFI[NMeL]QR-OH)
Activity [1]: inactive
EC50 [6]: > 1000 nM
Activity [5]: inactive

CC[C@H](C)[C@H](NC(=O)[C@H](Cc1ccccc1)NC(=O)[C@H](CC(=O)O)NC(=O)[C@H](CCCNC(=N)N)NC(=O)[C@H](Cc1ccccc1)N(C)C(=O)[C@H](Cc1ccccc1)NC(=O)[C@H](CCCCN)NC(=O)[C@H](CO)NC(=O)[C@H](CC(C)C)NC(=O)[C@H](CCCNC(=N)N)NC(=O)[C@H](CCSC)NC(=O)[C@@H](N)CCC(=O)O)C(=O)N[C@@H](CC(C)C)C(=O)N[C@@H](CCC(N)=O)C(=O)N[C@@H](CCCNC(=N)N)C(=O)O (H-EMRLSKF[NMeF]RDFILQR-OH)
Activity [1]: inactive
EC50 [6]: > 1000 nM
Activity [5]: > 75%

CC[C@H](C)[C@H](NC(=O)[C@H](CCCNC(=N)N)NC(=O)[C@H](CO)NC(=O)[C@H]([C@@H](C)CC)N(C)C(=O)[C@H](CCCNC(=N)N)NC(=O)[C@H](CCSC)NC(=O)[C@@H](N)CCC(=O)O)C(=O)N[C@H](C(=O)N[C@@H](CC(C)C)C(=O)N[C@@H](CC(=O)O)C(=O)N[C@@H](Cc1ccccc1)C(=O)N[C@@H](CC(C)C)C(=O)N[C@@H](Cc1ccccc1)C(=O)O)[C@@H](C)CC (H-EMR[NMeI]SRIILDFLF-OH)
Activity [1]: > 75%
solubility [2]: Insoluble
inhibition [3]: inactive
EC50 [4]: > 1000 nM
Activity [5]: inactive

CC[C@H](C)[C@H](NC(=O)[C@H](Cc1ccccc1)NC(=O)[C@H](CC(=O)O)NC(=O)[C@H](CCCNC(=N)N)NC(=O)[C@H](Cc1ccccc1)NC(=O)[C@H](Cc1ccccc1)NC(=O)[C@H](CCCCN)NC(=O)[C@H](CO)NC(=O)[C@H](CC(C)C)N(C)C(=O)[C@H](CCCNC(=N)N)NC(=O)[C@H](CCSC)NC(=O)[C@@H](N)CCC(=O)O)C(=O)N[C@@H](CC(C)C)C(=O)N[C@@H](CCC(N)=O)C(=O)N[C@@H](CCCNC(=N)N)C(=O)O (H-EMR[NMeL]SKFFRDFILQR-OH)
Activity [1]: inactive
EC50 [6]: 280 nM
Activity [5]: > 75%

CC[C@H](C)[C@H](NC(=O)[C@H](CCCNC(=N)N)NC(=O)[C@H](CO)NC(=O)[C@@H](NC(=O)[C@H](CCCNC(=N)N)N(C)C(=O)[C@H](CCSC)NC(=O)[C@@H](N)CCC(=O)O)[C@@H](C)CC)C(=O)N[C@H](C(=O)N[C@@H](CC(C)C)C(=O)N[C@@H](CC(=O)O)C(=O)N[C@@H](Cc1ccccc1)C(=O)N[C@@H](CC(C)C)C(=O)N[C@@H](Cc1ccccc1)C(=O)O)[C@@H](C)CC (H-EM[NMeR]ISRIILDFLF-OH)
Activity [1]: inactive
solubility [2]: Insoluble
inhibition [3]: inactive
Activity [5]: inactive
